Calls of active or inactive are those of the source. No cut-off for these calls is given here.
Legend:
Homo sapiens [1] = species on record: Homo sapiens; experiment: Binding affinity to human telomeric 5'-AGATAGTTAGGGTTAGGGTTAGGGTTAGGGTT-3' DNA assessed as induction of intramoleculsr G-quadruplex formation after 10 hrs by PAGE analysis
How it was run: (§1)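 FAM-labeled G-rich strand (2 µM) and complementary C-rich strand (2 µM) with compound in 10 mM Tris-HCl pH 7.4, 100 mM KCl. Heated to 95 °C for 5 min, slowly cooled to 55 °C, held 10 h, then cooled to 4 °C. Duplex vs G-quadruplex resolved on 16% native PAGE with 50 mM KCl (4 °C, 350 V, 10 h) and fluorescence-imaged.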

Homo sapiens [2] = species on record: Homo sapiens; experiment: Binding affinity to human TERT2 5'-GGGGGCTGGGCCGGGGACCCGGGAGGGGTCGGGACGGGGCGGGG-3' DNA assessed as induction of intermolecular G-quadruplex formation at 8 to 32 uM after 10 hrs by PAGE analysis; how it was run: as §1
A549 [3] = experiment: Binding affinity to human TERT promoter DNA sequence in human A549 cells assessed as telomere restriction fragment length at 0.4 uM after 24 days by TeloTAGGG-based chemiluminescence assay (reference value: 3.6 kb); assay type: cell-based
How it was run: (§2)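 Genomic DNA from A549 cells kept long-term with 0.4 or 0.8 μM compound (medium changed every 3 days, replated every 6 days). DNA isolated with DNAzol. 2 µg digested with RsaI/HinfI, run on 0.8% agarose, Southern-blotted, hybridized with DIG-labeled telomeric probe, anti-DIG alkaline phosphatase, chemiluminescence. Mean TRF = Σ(ODi)/Σ(ODi/Li).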

A549 [4] = experiment: Antiproliferative activity against human A549 cells assessed as cell division arrest at 0.8 uM measured on day 36; assay type: functional, cell-based
How it was run: (§3)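 A549 cells (1.5×10^5) seeded in RPMI 1640 + 10% FBS with 0.4 or 0.8 μM perylene or medium only. Medium changed every 3 days. Every 6 days, at confluence, cells were trypsinized, counted by hemocytometer and replated at 1.5×10^5. Population doublings n = (log Pn − log P0)/log 2, cumulated against time. Three independent experiments.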

A549 [5] = experiment: Induction of senescence in human A549 cells assessed as cell enlargement at 0.4 uM incubated for 54 days followed by subculturing on compound-free medium measured after 48 hrs by fluorescence microscopic analysis; assay type: functional, cell-based
How it was run: (§4)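 A549 cells from the long-term treatment replated and grown 48 h. Fixed in 2% formaldehyde/0.2% glutaraldehyde for 5 min at RT. Stained overnight with 1 mg/ml X-gal in pH 6 citrate/phosphate buffer with 5 mM ferro/ferricyanide, 150 mM NaCl, 2 mM MgCl2. Enlarged blue cells scored by microscopy.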

A549 [6] = experiment: Cytotoxicity against human A549 cells assessed as colony formation at 0.8 uM incubated for 6 days followed by subculturing in compound-free medium measured after 14 days by crystal violet staining method relative to control; assay type: functional
How it was run: (§5)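 A549 cells from the long-term culture (0.4 or 0.8 μM, medium changed every 3 days, replated every 6 days) were collected on the stated day. 2×10^3 cells seeded per 10-cm dish, fed every 4-5 days. Colonies stained with crystal violet after 14 days and counted; expressed as % of control. Controls under 25 colonies excluded. Three independent experiments.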

A549 [7] = experiment: Binding affinity to human TERT promoter DNA sequence in human A549 cells assessed as telomere restriction fragment length at 0.8 uM after 18 days by TeloTAGGG-based chemiluminescence assay (reference value: 3.6 kb); assay type: cell-based; how it was run: as §2
A549 [8] = experiment: Antiproliferative activity against human A549 cells assessed as decrease in population doubling at 0.4 uM after 42 days; assay type: functional, cell-based; how it was run: as §3
A549 [9] = experiment: Binding affinity to human TERT promoter DNA sequence in human A549 cells assessed as telomere restriction fragment length at 0.4 uM after 54 days by TeloTAGGG-based chemiluminescence assay (reference value: 3.6 kb); assay type: cell-based; how it was run: as §2
Homo sapiens [10] = species on record: Homo sapiens; experiment: Binding affinity to human TERT2 5'-GGGGGCTGGGCCGGGGACCCGGGAGGGGTCGGGACGGGGCGGGG-3' DNA assessed as induction of intramolecular G-quadruplex formation at 4 uM after 10 hrs by PAGE analysis; how it was run: as §1
A549 [11] = experiment: Induction of senescence in human A549 cells assessed as increase in beta-galactosidase activity at 0.4 uM incubated for 54 days followed by subculturing on compound-free medium measured after 48 hrs by fluorescence microscopic analysis; assay type: functional, cell-based; how it was run: as §4
A549 [12] = experiment: Binding affinity to human TERT promoter DNA sequence in human A549 cells assessed as inhibition of telomerase-mediated MTS primer extension after 24 hrs by fluorescence-based TRAP assay; assay type: cell-based
How it was run: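 A549 cells exposed to compound for 24 h, lysed in CHAPS buffer, protein measured by Bradford. 6 µg lysate protein used as telomerase source in fluorescent TRAP with MTS primer (no G-quadruplex motif), with no phenol-chloroform step. FAM-primer PCR, native PAGE, fluorescence quantified. Mean ± SD of three experiments.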

A549 [13] = experiment: Antiproliferative activity against human A549 cells assessed as decrease in population doubling at 0.8 uM after 18 days; assay type: functional, cell-based; how it was run: as §3
A549 [14] = experiment: Cytotoxicity against human A549 cells assessed as reduction in colony formation incubated for 24 days followed by subculturing in compound-free medium measured after 14 days by crystal violet staining method; assay type: functional, cell-based; how it was run: as §5
A549 [15] = experiment: Binding affinity to human TERT promoter DNA sequence in human A549 cells assessed as decrease in TERT mRNA expression at 6 uM after 24 hrs by semi-quantitative PCR analysis relative to control; assay type: cell-based; parameters: scale not given: the % may be the effect or the level left
How it was run: (§6)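 A549 cells (3.0×10^5) grown 24 h in RPMI 1640 + 10% FBS at 37 °C, 5% CO2, then exposed to compound for 24 h. Total RNA by Trizol, reverse transcribed, hTERT amplified with specific primers. Semi-quantitative and real-time SYBR Green PCR (45 cycles), standard-curve method, normalized to GAPDH. Three independent experiments.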

A549 [16] = experiment: Cytotoxicity against human A549 cells assessed as colony formation at 0.4 uM incubated for 6 days followed by subculturing in compound-free medium measured after 14 days by crystal violet staining method relative to control; assay type: functional; how it was run: as §5
A549 [17] = experiment: Cytotoxicity against human A549 cells assessed as colony formation at 0.4 uM incubated for 24 days followed by subculturing in compound-free medium measured after 14 days by crystal violet staining method relative to control; assay type: functional; how it was run: as §5
A549 [18] = experiment: Cytotoxicity against human A549 cells assessed as colony formation at 0.8 uM incubated for 24 days followed by subculturing in compound-free medium measured after 14 days by crystal violet staining method relative to control; assay type: functional; how it was run: as §5
[19] = Binding affinity to TSG4 primer DNA (unknown origin) assessed as inhibition of telomerase-mediated extension of primer […] by fluorescence-based TRAP assay
How it was run: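 Cell-free TRAP. Compound preincubated with TSG4 primer in telomerase buffer (20 mM Tris-HCl pH 7.4, 1.5 mM MgCl2, 63 mM KCl, 1 mM EGTA, 200 µM dNTPs) at 37 °C for 2 h. Crude telomerase (50 ng) from telomerase-transfected HEK293T added, 30 °C for 30 min. Compound removed by phenol-chloroform, products ethanol-precipitated, PCR with FAM-tagged primer, 8% native PAGE, phosphoimaging. IC50 ± SD from three experiments.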

A549 [20] = experiment: Binding affinity to human TERT promoter DNA sequence in human A549 cells assessed as decrease in TERT mRNA expression after 24 hrs by semi-quantitative PCR analysis; assay type: cell-based; how it was run: as §6
A549 [21] = experiment: Binding affinity to human TERT promoter DNA sequence in human A549 cells assessed as telomere restriction fragment length at 0.4 uM after 6 days by TeloTAGGG-based chemiluminescence assay (reference value: 3.6 kb); assay type: cell-based; how it was run: as §2
A549 [22] = experiment: Antiproliferative activity against human A549 cells assessed as effect on population doubling at 0.4 uM up to 42 days; assay type: functional, cell-based; how it was run: as §3
Homo sapiens [23] = species on record: Homo sapiens; experiment: Binding affinity to human TERT1 5'-AAGGGGAGGGGCTGGGAGGGCCCGGA-3' DNA assessed as induction of intramoleculsr G-quadruplex formation after 10 hrs by PAGE analysis; how it was run: as §1
A549 [24] = experiment: Binding affinity to human TERT promoter DNA sequence in human A549 cells assessed as telomere restriction fragment length at 0.8 uM after 30 days by TeloTAGGG-based chemiluminescence assay (reference value: 3.6 kb); assay type: cell-based; how it was run: as §2
A549 [25] = experiment: Binding affinity to human TERT promoter DNA sequence in human A549 cells assessed as telomere restriction fragment length at 0.8 uM after 6 days by TeloTAGGG-based chemiluminescence assay (reference value: 3.6 kb); assay type: cell-based; how it was run: as §2
A549 [26] = experiment: Cytotoxicity against human A549 cells assessed as colony formation at 0.4 uM incubated for 54 days followed by subculturing in compound-free medium measured after 14 days by crystal violet staining method relative to control; assay type: functional; how it was run: as §5
A549 [27] = experiment: Antiproliferative activity against human A549 cells assessed as decrease in cell viability at 0.4 uM after 42 days; assay type: functional, cell-based; how it was run: as §3

Activity (Homo sapiens [1]): Dose-dependent effect | Activity (Homo sapiens [2]): Active | Activity (Homo sapiens [10]): Active | IC50 [19]: 800 nM | inhibition [19]: Dose-dependent effect | Activity (Homo sapiens [23]): Dose-dependent effect
SMILES: CCN(CC)CCN1C(=O)c2ccc3c4cccc5c(N6CCNCC6)ccc(c6ccc(c2c36)C1=O)c54
Activity (A549 [3]): 3.5 kilobase | Activity (A549 [4]): Active | Activity (A549 [5]): Active | Activity (A549 [6]): 100% | Activity (A549 [7]): 3.5 kilobase | Activity (A549 [8]): Active | Activity (A549 [9]): 2.9 kilobase | Activity (A549 [11]): Active | Activity (A549 [12]): Dose-dependent effect | Activity (A549 [13]): Active | Activity (A549 [14]): Dose-dependent effect | Activity (A549 [15]): 37% | Activity (A549 [16]): 100% | Activity (A549 [17]): 73% | Activity (A549 [18]): 35% | Activity (A549 [20]): Dose-dependent effect | Activity (A549 [21]): 3.6 kilobase | Activity (A549 [22]): inactive | Activity (A549 [24]): 3.2 kilobase | Activity (A549 [25]): 3.6 kilobase | Activity (A549 [26]): 60% | Activity (A549 [27]): inactive
